Measured values published in ChEMBL document CHEMBL1148491, “Synthesis and pharmacological characterization of nicotinic acetylcholine receptor properties of (+)- and (-)-pyrido-[3,4-b]homotropanes” (J Med Chem, 2006).
Activity calls are given as the source filed them. The calls are words filed in the database; no cut-off is given here.

Tests used:
[1] = target: T1, Neuronal acetylcholine receptor; alpha4/beta2 (Homo sapiens, UniProt P17787+P43681); assay: Agonist activity at human alpha-4-beta-2 nACHR in SH-EP1 cells by patch-clamp assay at 10 uM; format: functional, cell-based
[2] = target: T1, Neuronal acetylcholine receptor; alpha4/beta2; assay: Antagonist activity at human alpha-4-beta-2 nACHR in SH-EP1 cells by patch-clamp assay at 10 uM; format: functional, cell-based; design: scale not given: the % may be the effect or the level left
[3] = target: T2, Neuronal acetylcholine receptor; alpha3/beta4 (Rattus norvegicus) (UniProt P04757+P12392); assay: Agonist activity at rat alpha3beta4 nACHR in HEK293 cells by patch-clamp assay at 10 uM; format: functional, cell-based
[4] = target: T2, Neuronal acetylcholine receptor; alpha3/beta4 (Rattus norvegicus); assay: Antagonist activity at rat alpha-3-beta-4 nACHR in HEK293 cells by patch-clamp assay at 10 uM; format: functional, cell-based; design: scale not given: the % may be the effect or the level left
[5] = target: Neuronal acetylcholine receptor subunit alpha-7 (Homo sapiens) (UniProt P36544); assay: Displacement of [125I]iodoMLA from alpha-7 nACHR at 10 uM; conditions: Rattus norvegicus
[6] = target: T1, Neuronal acetylcholine receptor; alpha4/beta2; assay: Intrinsic activity at human alpha-4-beta-2 nACHR in SH-EP1 cells relative to ACh; format: functional, cell-based
[7] = target: T1, Neuronal acetylcholine receptor; alpha4/beta2; assay: Activity at human alpha-4-beta-2 nACHR assessed as inhibition of ACh-induced current in SH-EP1 cells at 40 uM; format: functional, cell-based; design: scale not given: the % may be the effect or the level left
[8] = system: Mus musculus; assay: Antinociceptive activity in mouse by tail flick assay at 10 ug administered intrathecally; format: functional, organism-based
In short: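 Tail-flick latency to a heat lamp in mice after intrathecal injection of 10 µg/mouse.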

[9] = organism: Mus musculus; assay: Hypothermia in mouse; format: functional
In short: (§1)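 Rectal temperature in mice measured by thermistor probe inserted 24 mm, read just before and at several times after sc injection (saline vehicle). Readout is the before-after difference for each mouse; ambient temperature 21-24 °C.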

[10] = organism: Mus musculus; assay: Antinociceptive activity in mouse by tail flick assay
[11] = system: Mus musculus; assay: Antinociceptive activity in sc dosed mouse by hot plate assay after 5 mins
[12] = organism: Mus musculus; assay: Spontaneous activity in mouse; format: functional
In short: (§2)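 Mice placed in individual photocell activity cages 5 min after sc injection (0.9% saline vehicle). Photocell beam interruptions were counted over the next 10 min.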

[13] = target: Neuronal acetylcholine receptor; alpha4/beta2 (Rattus norvegicus, UniProt P09483+P12390); assay: Displacement of [3H]epibatidine from alpha-4-beta-2 nACHR in rat cerebral cortex; format: tissue-based
[14] = system: Mus musculus; assay: Antinociceptive activity in mouse by tail flick assay at 1 mg/kg; format: functional
In short: (§3)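 Mouse tail-flick: tail exposed to a heat lamp and flick latency recorded. A control latency (2-4 s) was taken before treatment and a test latency after drug. Response given as %MPE = (test - control)/(maximum - control) × 100. ED50 with 95% confidence limits from unweighted least-squares linear regression.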

[15] = system: Mus musculus; assay: Antagonist effect on nicotine-induced antinociceptive activity in mouse by tail flick assay at […]; format: functional; design: scale not given: the % may be the effect or the level left
[16] = system: Mus musculus; assay: Antinociceptive activity in mouse by hot plate assay at 1 mg/kg, sc after 5 mins; format: functional; conditions: route subcutaneous
In short: (§4)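 Mouse hot-plate at 55.0 °C in a 10-cm glass cylinder. Two control latencies were taken ≥10 min apart (normal 8-12 s), scored by jumping or paw licking. Mice were tested 5 min after sc injection. Response given as %MPE = (test - control)/(maximum - control) × 100.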

[17] = system: Mus musculus; assay: Antagonist effect on nicotine-induced antinociceptive activity in mouse by hot plate assay at […]; format: functional; design: scale not given: the % may be the effect or the level left
[18] = system: Mus musculus; assay: Antagonist effect on nicotine-induced hypothermia in mouse at […]; format: functional; design: scale not given: the % may be the effect or the level left
[19] = system: Rattus norvegicus; assay: Agonist activity on nicotine discrimination in rat at 0.56 mg/kg by lever press assay; format: functional
In short: (§5)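 Substitution tests were 15-min sessions starting 10 min after sc injection, with either lever reinforced. A rat was tested only if it made ≥80% injection-appropriate responses on the prior training day. Readouts: % nicotine-lever responding and response rate.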

[20] = system: Rattus norvegicus; assay: Antagonist activity on nicotine discrimination in rat at 0.3 mg/kg by lever press assay; format: functional; design: scale not given: the % may be the effect or the level left
In short: (§6)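 Pretreatment with the test dose sc was followed 10 min later by 0.4 mg/kg (-)-nicotine, then a 15-min test session. Readouts: % nicotine-lever responding and response rate.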

[21] = system: Mus musculus; assay: Spontaneous activity in mouse at 5 mg/kg; format: functional; in short: as §2
[22] = organism: Mus musculus; assay: Antagonist effect against nicotine-induced antinociceptive activity in mouse by tail flick assay; format: functional
[23] = organism: Mus musculus; assay: Antagonist effect on nicotine-induced antinociceptive activity in mouse by hot plate assay; format: functional
[24] = system: Rattus norvegicus; assay: Agonist activity on nicotine discrimination in rat at 3 mg/kg by lever press assay; format: functional; in short: as §5
[25] = system: Mus musculus; assay: Antinociceptive activity in mouse by tail flick assay at 10 mg/kg; format: functional; in short: as §3
[26] = system: Mus musculus; assay: Antinociceptive activity in mouse by hot plate assay at 10 mg/kg, sc after 5 mins; format: functional; conditions: route subcutaneous; in short: as §4
[27] = system: Rattus norvegicus; assay: Antagonist activity on nicotine discrimination in rat at 3 mg/kg by lever press assay; format: functional; design: scale not given: the % may be the effect or the level left; in short: as §6
[28] = system: Mus musculus; assay: Hypothermia in mouse at 5 mg/kg; format: functional, organism-based; design: dose 5 mg/kg; in short: as §1

Sequence of Neuronal acetylcholine receptor; alpha4/beta2 (Rattus norvegicus, UniProt P09483+P12390) (P09483 whole entry): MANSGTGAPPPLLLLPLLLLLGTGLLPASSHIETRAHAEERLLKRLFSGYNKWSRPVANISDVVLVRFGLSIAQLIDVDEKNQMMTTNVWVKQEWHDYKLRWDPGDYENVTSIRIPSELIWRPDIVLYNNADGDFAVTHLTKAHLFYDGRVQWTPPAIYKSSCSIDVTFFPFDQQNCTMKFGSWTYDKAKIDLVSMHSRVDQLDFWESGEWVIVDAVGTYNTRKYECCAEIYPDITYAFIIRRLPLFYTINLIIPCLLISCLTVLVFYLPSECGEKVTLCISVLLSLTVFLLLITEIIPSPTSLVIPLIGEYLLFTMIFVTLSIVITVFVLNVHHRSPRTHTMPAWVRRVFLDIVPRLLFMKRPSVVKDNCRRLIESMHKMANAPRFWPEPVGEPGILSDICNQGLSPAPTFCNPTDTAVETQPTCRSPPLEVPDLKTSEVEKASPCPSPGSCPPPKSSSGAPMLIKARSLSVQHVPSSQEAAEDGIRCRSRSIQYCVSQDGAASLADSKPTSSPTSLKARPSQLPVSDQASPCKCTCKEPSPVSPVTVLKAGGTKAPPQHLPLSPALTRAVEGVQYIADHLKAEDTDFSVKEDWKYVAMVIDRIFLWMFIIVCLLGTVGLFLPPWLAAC
Sequence of Neuronal acetylcholine receptor; alpha4/beta2 (Rattus norvegicus, UniProt P09483+P12390) (P12390 whole entry): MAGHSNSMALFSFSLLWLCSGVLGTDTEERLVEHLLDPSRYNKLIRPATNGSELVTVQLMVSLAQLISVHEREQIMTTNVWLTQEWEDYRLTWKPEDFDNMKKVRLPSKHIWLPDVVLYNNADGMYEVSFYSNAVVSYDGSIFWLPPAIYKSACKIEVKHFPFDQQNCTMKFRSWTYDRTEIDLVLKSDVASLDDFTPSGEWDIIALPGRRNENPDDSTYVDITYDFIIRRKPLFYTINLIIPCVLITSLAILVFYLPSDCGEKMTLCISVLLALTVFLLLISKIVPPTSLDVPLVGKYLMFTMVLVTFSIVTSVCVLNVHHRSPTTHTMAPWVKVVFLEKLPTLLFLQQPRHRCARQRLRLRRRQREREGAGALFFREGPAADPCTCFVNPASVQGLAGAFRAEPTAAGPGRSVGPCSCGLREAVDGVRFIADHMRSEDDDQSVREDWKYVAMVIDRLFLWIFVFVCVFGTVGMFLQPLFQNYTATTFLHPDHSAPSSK
Sequence of Neuronal acetylcholine receptor subunit alpha-7 (Homo sapiens) (P36544 whole entry): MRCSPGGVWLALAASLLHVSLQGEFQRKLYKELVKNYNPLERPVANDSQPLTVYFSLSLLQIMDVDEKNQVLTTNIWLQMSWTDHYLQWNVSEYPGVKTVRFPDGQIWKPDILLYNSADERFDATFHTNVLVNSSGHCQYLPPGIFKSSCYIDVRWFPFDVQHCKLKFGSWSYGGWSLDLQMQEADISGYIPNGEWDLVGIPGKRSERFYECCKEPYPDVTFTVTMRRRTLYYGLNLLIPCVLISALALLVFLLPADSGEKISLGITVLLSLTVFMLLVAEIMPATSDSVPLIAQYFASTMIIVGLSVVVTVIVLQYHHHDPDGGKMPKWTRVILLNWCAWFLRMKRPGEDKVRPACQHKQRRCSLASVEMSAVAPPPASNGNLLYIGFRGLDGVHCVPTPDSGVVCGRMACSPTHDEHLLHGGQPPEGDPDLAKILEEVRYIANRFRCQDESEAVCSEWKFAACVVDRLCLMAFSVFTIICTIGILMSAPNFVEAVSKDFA
T1 sequence (P17787 whole entry): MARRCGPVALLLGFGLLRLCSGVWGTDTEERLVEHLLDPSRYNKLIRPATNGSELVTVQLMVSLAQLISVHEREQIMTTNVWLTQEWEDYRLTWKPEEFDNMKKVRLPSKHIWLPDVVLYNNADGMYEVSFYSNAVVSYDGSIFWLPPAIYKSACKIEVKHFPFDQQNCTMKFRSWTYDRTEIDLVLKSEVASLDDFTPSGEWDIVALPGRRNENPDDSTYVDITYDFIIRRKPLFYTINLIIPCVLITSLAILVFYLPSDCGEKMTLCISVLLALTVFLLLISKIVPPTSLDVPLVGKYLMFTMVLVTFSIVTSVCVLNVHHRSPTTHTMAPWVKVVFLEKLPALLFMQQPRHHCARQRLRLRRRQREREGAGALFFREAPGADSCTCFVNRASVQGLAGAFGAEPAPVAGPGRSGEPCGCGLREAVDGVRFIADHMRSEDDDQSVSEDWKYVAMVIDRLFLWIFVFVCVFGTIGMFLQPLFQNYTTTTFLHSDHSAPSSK
T1 sequence (P43681 whole entry): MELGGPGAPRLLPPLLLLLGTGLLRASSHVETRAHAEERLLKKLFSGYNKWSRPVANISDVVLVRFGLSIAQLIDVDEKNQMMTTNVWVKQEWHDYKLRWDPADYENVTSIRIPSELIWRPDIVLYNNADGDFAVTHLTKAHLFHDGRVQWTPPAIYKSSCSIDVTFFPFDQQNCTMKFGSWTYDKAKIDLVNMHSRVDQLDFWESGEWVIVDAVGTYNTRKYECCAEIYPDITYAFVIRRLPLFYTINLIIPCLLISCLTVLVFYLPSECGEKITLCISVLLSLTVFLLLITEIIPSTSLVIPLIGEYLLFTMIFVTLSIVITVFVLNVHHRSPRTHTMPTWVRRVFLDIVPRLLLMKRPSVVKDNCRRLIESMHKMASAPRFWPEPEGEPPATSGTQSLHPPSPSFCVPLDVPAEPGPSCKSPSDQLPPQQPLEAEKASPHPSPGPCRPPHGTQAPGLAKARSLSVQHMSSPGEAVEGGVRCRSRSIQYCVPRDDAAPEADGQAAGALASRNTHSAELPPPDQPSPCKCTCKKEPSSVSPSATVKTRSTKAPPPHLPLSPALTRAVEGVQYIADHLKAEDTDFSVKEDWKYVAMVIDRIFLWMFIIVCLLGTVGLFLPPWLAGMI

Work on `c1cc2c(cn1)C1CCC(CC2)N1` (single isomer, unassigned; (+)) [listing 1 of 2 here] yielded an Activity [1] of 28%, an Activity [2] of 117% and an Activity [3] of 13%. The Activity [4] was 101%, the inhibition [5] was under 50% and the Activity [6] was 17%. The Activity [7] was 10% and the Activity [8] was “inactive”.
`CN1CCC[C@@H]1c1cccnc1` [R-NICOTINE] showed an ED50 ([9]; Mus musculus, read-out: ED50) of 7600 µg/kg, an ED50 [10] of 8000 µg/kg and an ED50 [11] of 3900 µg/kg. The ED50 ([12]; Mus musculus, read-out: ED50) was 2900 µg/kg.
Work on `c1cc2c(cn1)C1CCC(CC2)N1` (single isomer, unassigned; (+)) [listing 2 of 2 here] yielded an ED50 [9] of 2900 µg/kg, a Ki [13] of 1.29 nM and an Activity [14] of 8%. For the same molecule, the Activity [15] was 0%, the Activity [16] was 8% and the Activity [17] was 5%. For the same molecule, the Activity [18] was 0%, the ED50 [12] was 2000 µg/kg and the EC50 [6] was 5500 nM. For the same molecule, the Activity [19] was 44.5% and the Activity [20] was 96%.
`c1cc2c(cn1)C1CCC(CC2)N1` (single isomer, unassigned; (-)) [listing 1 of 2 here] gave a Ki [13] of 350 nM, an Activity [14] of 2% and an Activity [16] of 2%. For the same molecule, the Activity [21] was 10%, the AD50 [22] was 0.07 µg/kg and the AD50 [23] was 0.8 µg/kg. The Activity [24] was 23.8%.
For `c1cc2c(cn1)C1CCC(CC2)N1` (racemic), the ED50 ([9]; Mus musculus, read-out: ED50) was 1600 µg/kg, the Ki [13] was 6.1 nM and the Activity [25] was 12%. The Activity [26] was 2%, the ED50 ([12]; Mus musculus, read-out: ED50) was 2600 µg/kg and the AD50 [22] was 5 µg/kg. For the same molecule, the AD50 [23] was 1000 µg/kg, the Activity [24] was 17% and the Activity [27] was 84%.
For `Clc1ccc([C@H]2C[C@@H]3CC[C@H]2N3)cn1` [(-)-EPIBATIDINE], the ED50 ([9]; Mus musculus, read-out: ED50) was 4 µg/kg, the ED50 [10] was 6 µg/kg and the ED50 [11] was 4 µg/kg. It also gave an ED50 ([12]; Mus musculus, read-out: ED50) of 1 µg/kg.
Work on `CN1CCC[C@H]1c1cccnc1` [NICOTINE] yielded an ED50 ([9]; Mus musculus, read-out: ED50) of 1000 µg/kg, an ED50 [10] of 1300 µg/kg and an ED50 [11] of 650 µg/kg. It also gave an ED50 ([12]; Mus musculus, read-out: ED50) of 500 µg/kg.
For `Clc1ccc([C@@H]2C[C@H]3CC[C@@H]2N3)cn1` [(+)-EPIBATIDINE], the ED50 ([9]; Mus musculus, read-out: ED50) was 4 µg/kg, the ED50 [10] was 0.6 µg/kg and the ED50 [11] was 4 µg/kg. It also gave an ED50 ([12]; Mus musculus, read-out: ED50) of 1 µg/kg.
In the case of `c1cc2c(cn1)C1CCC(CC2)N1` (single isomer, unassigned; (-)) [listing 2 of 2 here], the Activity [28] is reported as “Active”, the Activity [1] is reported as 0% and the Activity [2] is reported as 89%. The Activity [3] was 0.9%, the Activity [4] was 93% and the inhibition [5] was 50%. For the same molecule, the Activity [8] was “inactive”.
